The record followed here is ChEMBL document CHEMBL3414459, “Phenolic thio- and selenosemicarbazones as multi-target drugs” (Eur J Med Chem, 2015).

Series [1] in a line: Antioxidant activity assessed as H2O2 scavenging activity at 100 uM incubated for 20 mins by phenol red based assay. It counts as physicochemical. In a few lines:
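Compound at 100 µM final, or DMSO control, in 0.1 M phosphate buffer pH 7.4 with H2O2 and 0.1 M NaCl, incubated in the dark at 37 °C for 20 min. Phenol red (0.2 mg/mL) and horseradish peroxidase (0.1 mg/mL) added, 15 min at 37 °C. NaOH added, 10 min at rt, A610 read. % reduction = (A_control − A_sample)/A_control × 100.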

The nature of series [2]: Antiproliferative activity against human HBL100 cells after 48 hrs by sulforhodamine B assay. It counts as functional. To be noted: HBL-100, 48 h. The gist of the method: (§1)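 Exponentially growing cells trypsinized into penicillin/streptomycin medium, >97% viable by trypan blue. Seeded per well: 10,000 (A549, HBL-100, HeLa, SW1573), 15,000 (T-47D), 20,000 (WiDr). Treatment began day 1, DMSO stocks 40 mM, 0.25% DMSO as control, triplicate, 48 h. Cells fixed with cold TCA 60 min at 4 °C, SRB stained, OD492 read, medium background subtracted.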

Series [3] can be described thus: Pro-oxidant activity assessed as hydroxyl radical generation through deoxyribose degradation by measuring change in absorbance at 0.83 mM by TBARS based spectrophotometry. It counts as ADME. To be noted: 830 µM. The gist of the method: (§2)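 Modified Halliwell deoxyribose assay with the compound at the stated concentration in 0.1 M phosphate buffer pH 7.4, with 2-deoxyribose, H2O2, and FeCl3 premixed with EDTA. Heated 1 h at 37 °C, then TBA in NaOH and trichloroacetic acid added and heated 15 min at 100 °C. Cooled, A532 read; DMSO as control. Repeated without deoxyribose to account for TBARS interference.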

A short description of series [4]: Antioxidant activity assessed as inhibition of the lipid peroxidation at 0.74 mM incubated for 24 hrs by ferric thiocyanate method. It counts as physicochemical. The following applies: 740 µM. In a few lines: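 Ferric thiocyanate method at 0.74 mM. 10.0 mM DMSO stock combined with methanolic linoleic acid in 0.2 M phosphate buffer pH 7.0. AAPH added, then 24 h at 50 °C in the dark; DMSO served as control. An aliquot was diluted in H2O–DMSO with NH4SCN and FeCl2 in HCl. After 3 min at rt, A546 read. % inhibition relative to control.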

Series [5] is described as follows: Inhibition of baker's yeast alpha-glucosidase using p-nitrophenyl-alpha-D-glucopyranoside substrate assessed as reduction in p-nitrophenolate formation at 500 uM. The following applies: Saccharomyces bayanus. The gist of the method: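 α-Glucosidase in 0.1 M phosphate buffer pH 6.8 with p-nitrophenyl-α-D-glucopyranoside at K_M (250 µM; K_M 0.25 mM). Inhibitor at 500 µM final or DMSO, DMSO 5% v/v.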

A short description of series [6]: Inhibition of baker's yeast alpha-glucosidase using p-nitrophenyl-alpha-D-glucopyranoside substrate assessed as inhibition constant for enzyme-compound binding by measuring reduction in p-nitrophenolate formation. Also on record: species or system Saccharomyces cerevisiae. The gist of the method:
(§3)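 Same α-glucosidase conditions: pH 6.8 phosphate buffer, 25 °C, A400 for p-nitrophenolate, 5% DMSO. Done for inhibitors exceeding 50% inhibition at 500 µM. Rates measured at 5 substrate concentrations from 0.25 to 4.0 K_m, each at a fixed inhibitor concentration, using 2–3 inhibitor concentrations. Lineweaver–Burk double reciprocal plots gave the inhibition mode and constants K_ia (E) and K_ib (ES).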

The nature of series [7]: Antioxidant activity assessed as DPPH free radical scavenging activity incubated for 30 mins. It counts as physicochemical. In a few lines:
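DPPH in HPLC-grade solvent mixed with compound in DMSO at 7 concentrations, or with DMSO alone as control. Kept in the dark at rt for 30 min, then A515 read against a blank. % DPPH remaining = A_sample/A_control × 100, plotted against concentration; EC50 taken from the straight line. Triplicate.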

The test system of series [8] is Saccharomyces bayanus. Nature of the series: Non-competitive inhibition of baker's yeast alpha-glucosidase using p-nitrophenyl-alpha-D-glucopyranoside substrate assessed as reduction in p-nitrophenolate formation by Lineweaver-Burk plot. The gist of the method: as §3
The next series relates to SW1573. Description: Antiproliferative activity against human SW1573 cells after 48 hrs by sulforhodamine B assay. The class given is functional. To be noted: SW1573, 48 h. The gist of the method: as §1
In another series the test system is T47D. Description: Antiproliferative activity against human T47D cells after 48 hrs by sulforhodamine B assay. It counts as functional. The gist of the method:
as §1

Another series has as its system HeLa. Nature of the series: Antiproliferative activity against human HeLa cells after 48 hrs by sulforhodamine B assay. The class given is functional. In a few lines:
as §1

The subject of another series is A549. Description: Antiproliferative activity against human A549 cells after 48 hrs by sulforhodamine B assay. It counts as functional. To be noted: A549, 48 h. The gist of the method: as §1
A further series has as its system WiDr. Description: Antiproliferative activity against human WiDr cells after 48 hrs by sulforhodamine B assay. It counts as functional. In a few lines: as §1
Series [9] in a line: Pro-oxidant activity assessed as hydroxyl radical generation through deoxyribose degradation by measuring change in absorbance at 0.42 mM by TBARS based spectrophotometry. The class given is ADME. The following applies: 420 µM. In a few lines:
as §2

A short description of series [10]: Pro-oxidant activity assessed as hydroxyl radical generation through deoxyribose degradation by measuring change in absorbance at 0.083 mM by TBARS based spectrophotometry. It counts as ADME. The following applies: 83 µM. The gist of the method: as §2
Series [11] in a line: Inhibition of baker's yeast alpha-glucosidase using p-nitrophenyl-alpha-D-glucopyranoside substrate assessed as inhibition constant for enzyme-substrate-compound binding by measuring reduction in p-nitrophenolate formation. In a few lines: as §3
The nature of series [12]: Pro-oxidant activity assessed as hydroxyl radical generation through deoxyribose degradation by measuring change in absorbance at 0.17 mM by TBARS based spectrophotometry. The class given is ADME. The following applies: 170 µM. The gist of the method:
as §2

The nature of series [13]: Mixed inhibition of baker's yeast alpha-glucosidase using p-nitrophenyl-alpha-D-glucopyranoside substrate assessed as reduction in p-nitrophenolate formation by Lineweaver-Burk plot. To be noted: Saccharomyces bayanus. The gist of the method:
as §3

The nature of series [14]: Inhibition of baker's yeast alpha-glucosidase using p-nitrophenyl-alpha-D-glucopyranoside substrate assessed as reduction in p-nitrophenolate formation. The gist of the method:
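Run in 0.1 M phosphate buffer, pH 6.8, with 5% (v/v) DMSO. […] Enzyme started the reaction at 25 °C, and p-nitrophenolate was followed at 400 nm. Percent inhibition came from rates with and without inhibitor. Where inhibition exceeded 50%, Ki and mode were derived by Lineweaver–Burk, using substrate 0.25–4.0 Km and 2–3 fixed inhibitor concentrations.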

A short description of series [15]: Potency index, ratio of IC50 for hydroxytyrosol to IC50 for test compound for antioxidant activity assessed as DPPH free radical scavenging activity incubated for 30 mins.
Series [16] deals with Saccharomyces bayanus. Nature of the series: Un-competitive inhibition of baker's yeast alpha-glucosidase using p-nitrophenyl-alpha-D-glucopyranoside substrate assessed as reduction in p-nitrophenolate formation by Lineweaver-Burk plot. The gist of the method: as §3
In series [17] the test system is Saccharomyces bayanus. Nature of the series: Potency index, ratio of Ki for acarbose to Ki for compound against baker's yeast alpha-glucosidase using p-nitrophenyl-alpha-D-glucopyranoside substrate assessed as reduction in p-nitrophenolate formation.

pEC50, pKi: −log10 of the molar value. Active and inactive are the calls of the source. The rule behind the calls is not given here.

In the case of `Oc1ccc(/C=N/NC(=[Se])Nc2ccccc2)cc1`, the “inhibition (INH)” value in series [1] is 72.5%; in series [4], 31%. The GI50 in series [2] was 13 µM; with SW1573 it was 19 µM; in the series with T47D, 7.2 µM; with HeLa, 3.7 µM; in the series on A549, 1.4 µM; in the series on WiDr, 16 µM. In series [3], the Activity is given as 0.087. The inhibition in series [5] was 62%. Moreover, the pKi in series [6] was 3.47. In addition, the pEC50 in series [7] is 4.56. In addition, in the series with Saccharomyces bayanus [8], the inhibition result was “Active”.

Consider `Oc1ccc(/C=N/NC(=[Se])Nc2cccc3ccccc23)cc1O`, for which the Activity in series [9] is 0.041; in series [3], 0.079; in [10], 0.097; in series [12], 0.037. Besides, the “inhibition (INH)” value in series [1] was 46.3%; in [4] it was 72%. The GI50 in [2] was 2.6 µM; with SW1573, 3.2 µM; with T47D, 2.5 µM; in the series with HeLa, 2.2 µM; with A549 it was 1.1 µM; in the series on WiDr it was 2.8 µM. For the same molecule, the pKi is 4.16 in [11] and 4.24 in [6]. In series [5], the inhibition is 95%. Further, the pEC50 in series [7] is 4.74. Further, the inhibition result in [13] is “Active”.

Take `C[C@H]1O[C@H](O[C@H]2[C@H](O)[C@@H](O)[C@@H](O[C@H]3[C@H](O)[C@@H](O)C(O)O[C@@H]3CO)O[C@@H]2CO)[C@H](O)[C@@H](O)[C@@H]1N[C@H]1C=C(CO)[C@@H](O)[C@H](O)[C@H]1O` (some centres undefined) [ACARBOSE]: the pKi in series [14] was 4.11.

For the molecule `Oc1ccc(/C=N/NC(=[Se])Nc2ccccc2)cc1O`, the entries for the “inhibition (INH)” value in series [1] and in series [4] were 69% and 66.5%, respectively. Also, the GI50 in series [2] amounted to 3.8 µM; with SW1573, 5.8 µM; in the series on T47D, 3.7 µM; with HeLa, 3.3 µM; in the series with A549, 2.6 µM; in the series with WiDr it was 3.2 µM. Also, the Activity in series [3] is 0.097. In series [5], the inhibition turned out to be 81%. The pKi in series [6] was 3.70. In series [7], the pEC50 was 5.06. In addition, the inhibition entry in the series on Saccharomyces bayanus [8] is “Active”. Besides, in [15], the Ratio IC50 is < 3.

Consider `Oc1ccc(/C=N/NC(=S)Nc2ccccc2)cc1`, for which the “inhibition (INH)” value is given as 79.5% in series [1] and 5.5% in series [4]. Also, the GI50 is 43 µM in series [2]; 35 µM in the series with SW1573; 88 µM in the series with T47D; 42 µM with HeLa; 34 µM with A549; 61 µM in the series on WiDr. Further, the Activity in series [3] is listed as 0.094. Moreover, the pKi in series [11] is 3.67. Besides, the inhibition in series [5] stood at 52%. Also, the inhibition result in the series on Saccharomyces bayanus [16] is “Active”. Besides, in series [7], the pEC50 is 4.05.

In the case of `Oc1cc(O)c(/C=N/NC(=[Se])Nc2cccc3ccccc23)cc1O`, the “inhibition (INH)” value in [1] is on record as 4.5%; in series [4], 43%. The 50% growth inhibitory concentration (GI50) in series [2] was 4 µM; in the series on SW1573, 5 µM; in the series on T47D it was 3.5 µM; in the series on HeLa, 3 µM; in the series with A549, 1.7 µM; with WiDr, 5.2 µM. The figures for the pKi in series [11] and in series [6] were 4.11 and 4.48, respectively. Moreover, the inhibition in series [5] was 95%. In series [7], the pEC50 was 4.97. Further, in series [15], the Ratio IC50 was < 3. In addition, the inhibition entry in series [13] is “Active”.

For `Oc1cc(/C=N/NC(=[Se])Nc2ccccc2)cc(O)c1O`, the results for the “inhibition (INH)” value in series [1] and in [4] were 64% and 65.7%, respectively. In addition, the GI50 in series [2] came out at 2 µM; with SW1573, 3.9 µM; in the series with T47D, 2.9 µM; in the series with HeLa, 2.1 µM; in the series on A549, 1.5 µM; with WiDr, 3.7 µM. Also, the negative-log Ki (pKi) is 4.11 in series [11] and 4.52 in [6]. Also, the inhibition in series [5] turned out to be 95%. Also, in series [7], the pEC50 was 5.31. In addition, the Ratio IC50 in series [15] was < 3. Further, the inhibition result in [13] was “Active”.

As for `Oc1ccc(/C=N/NC(=S)Nc2ccccc2)cc1O`, the “inhibition (INH)” value in series [1] came out at 79.3%; in [4], 72%. Besides, the GI50 came to 35 µM in [2]; 24 µM with SW1573; 25 µM in the series with T47D; 7 µM in the series on HeLa; 1.6 µM with A549; 27 µM with WiDr. In addition, the pKi in series [11] is 3.87; in series [6] it was 3.15. The inhibition in series [5] stood at 68%. Besides, the pEC50 in series [7] was 5.03. Besides, in [15], the Ratio IC50 is < 3. Besides, the inhibition entry in series [13] is “Active”.

As to `Oc1cc(O)c(/C=N/NC(=S)Nc2ccccc2)cc1O`, the “inhibition (INH)” value is “Not Active” in [1] and 56.8% in series [4]. For the same molecule, the GI50 worked out at 29 µM in series [2]; 30 µM with SW1573; 10 µM with T47D; 19 µM with HeLa; 1.2 µM in the series with A549; 30 µM in the series on WiDr. Besides, the Activity in [3] turned out to be 0.067. For the same molecule, the inhibition in series [5] was found to be 100%. For the same molecule, the negative-log Ki (pKi) in series [6] is 5.02. In series [7], the pEC50 is 4.86. In addition, the inhibition entry in the series with Saccharomyces bayanus [8] is “Active”. Also, in the series on Saccharomyces bayanus [17], the Ratio Ki was 8.
